As a reminder, the MIC is the least concentration at which growth counts as inhibited. A higher MIC goes with a less susceptible organism. Usually pIC50 stands for the negative decadic logarithm of the IC50, by convention in mol/L.

In ChEMBL document CHEMBL1287798, “3,5-disubstituted pyranone analogues of highly antifungally active furanones: conversion of biological effect from antifungal to cytostatic” (Bioorg Med Chem Lett, 2010) one finds inhibition, MIC and IC50 data, which are given here for five molecules.

One test relates to CCRF-CEM. The test is described as follows: Growth inhibition of human CCRF-CEM cells at 10 umol/L. It counts as functional, cell-based. In outline: (§1)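 Single-concentration cytostatic screen at 10 µmol L⁻¹ on mouse lymphocytic leukemia L1210 (ATCC CCL 219), human acute lymphoblastic leukemia CCRF-CEM T lymphoblastoid cells (ATCC CCL 119), human promyelocytic leukemia HL-60 (ATCC CCL 240) and human cervix carcinoma HeLa S3 (ATCC CCL 2.2).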

The subject of a further test is HL-60. The test is described as follows: Growth inhibition of human HL60 cells at 10 umol/L. It counts as functional, cell-based. In outline: as §1
Test [1] has as its system L1210. The test is described as follows: Growth inhibition of mouse L1210 cells at 10 umol/L. It counts as functional, cell-based. In outline: as §1
Another test concerns HeLa S3. As to the kind of experiment: Growth inhibition of human HeLaS3 cells at 10 umol/L. It counts as functional, cell-based. The method, boiled down: as §1
Test [2] deals with Candida albicans. The test is described as follows: Antifungal activity against Candida albicans ATCC 44859 by microdilution method. It counts as functional. A general note: Broth dilution looks for growth in wells or tubes with falling amounts of substance.
Test [3] deals with Trichophyton mentagrophytes. As to the kind of experiment: Antifungal activity against Trichophyton mentagrophytes 445 by microdilution method. It counts as functional.
In another test the test system is Candida tropicalis. The test is described as follows: Antifungal activity against Candida tropicalis 156 by microdilution method. It counts as functional.
The subject of another test is Trichosporon beigelii. The test is described as follows: Antifungal activity against Trichosporon beigelii 1188 by microdilution method. It counts as functional.
The subject of test [4] is Pichia kudriavzevii. The test is described as follows: Antifungal activity against Candida krusei E28 by microdilution method. It counts as functional.
The subject of another test is Nannizzia gypsea. As to the kind of experiment: Antifungal activity against Microsporum gypseum by microdilution method. It counts as functional.
For the next test, the system named is Clavispora lusitaniae. The test is described as follows: Antifungal activity against Clavispora lusitaniae 2446/I by microdilution method.
Test [5] deals with Pichia kudriavzevii. As to the kind of experiment: Antifungal activity against Candida krusei ATCC 6258 by microdilution method. It counts as functional.
For the next test, the system named is Lichtheimia corymbifera. The test is described as follows: Antifungal activity against Absidia corymbifera 272 by microdilution method. It counts as functional.
For test [6], the system named is Candida albicans. As to the kind of experiment: Antifungal activity against Candida albicans ATCC 90028 by microdilution method. It counts as functional.
Another test concerns Candida parapsilosis. As to the kind of experiment: Antifungal activity against Candida parapsilosis ATCC 22019 by microdilution method. It counts as functional. The note with it: Lodderomyces parapsilosis.
The subject of a further test is Nakaseomyces glabratus. As to the kind of experiment: Antifungal activity against Candida glabrata 20/I by microdilution method. It counts as functional.
Another test has as its system Aspergillus fumigatus. As to the kind of experiment: Antifungal activity against Aspergillus fumigatus 231 by microdilution method. It counts as functional.
For the next test, the system named is HT-29. As to the kind of experiment: Growth inhibition of human HT-29 cells. It counts as functional, cell-based.
Test [7] has as its system L1210. The test is described as follows: Growth inhibition of mouse L1210 cells. It counts as functional, cell-based.

pIC50: −log10 of the molar value. Calls of active or inactive are those of the source. The rule behind the calls is not given here. Some results are limits rather than exact numbers.

`O=C1OCC(CO)C=C1c1ccc(Cl)c(Cl)c1` (configuration not stated): the inhibition result in the test on CCRF-CEM, with HL-60, with L1210 [1] and in the test with HeLa S3 was “inactive” each time.

`O=C1OCC(COC(=O)c2ccccc2)C=C1c1ccc(Cl)cc1` (configuration not stated): the minimum inhibitory concentration (MIC) (with Candida albicans [2]; in test [3]; in the test with Candida tropicalis; in the test with Trichosporon beigelii; against Pichia kudriavzevii [4]; in the test on Nannizzia gypsea) was no less than 62.5 µM in each case. Also, the minimum inhibitory concentration (MIC) against Clavispora lusitaniae, in the test on Pichia kudriavzevii [5], with Lichtheimia corymbifera, in the test with Candida albicans [6], in the test on Candida parapsilosis and against Nakaseomyces glabratus was no less than 62.5 µM each time. In the test with Aspergillus fumigatus, this molecule displayed an MIC of no less than 62.5 µM. The inhibition entry in the test with HL-60 and with L1210 [1] was “inactive” throughout. The same molecule had a negative logarithm of the IC50 (pIC50) with HT-29 of 5.53.

Regarding `O=C1OCC(COC(=O)c2ccccc2)C=C1c1ccc(Cl)c(Cl)c1` (configuration not stated), the MIC (against Candida albicans [2]; in test [3]; with Candida tropicalis; in the test on Trichosporon beigelii; with Pichia kudriavzevii [4]; in the test on Nannizzia gypsea) was no less than 62.5 µM each time. Further, the MIC against Clavispora lusitaniae, in the test with Pichia kudriavzevii [5], against Lichtheimia corymbifera, in the test with Candida albicans [6], in the test with Candida parapsilosis and against Nakaseomyces glabratus was no less than 62.5 µM each time. For the same molecule, in the test with Aspergillus fumigatus, the MIC is no less than 62.5 µM. The negative logarithm of the IC50 (pIC50) in the test on L1210 [7] was 5.23.

Take `COc1ccc(C2=CC(COC(C)=O)COC2=O)cc1` (configuration not stated): the minimum inhibitory concentration (MIC) (against Candida albicans [2]; in test [3]; in the test on Candida tropicalis; against Trichosporon beigelii; against Pichia kudriavzevii [4]; with Nannizzia gypsea) was no less than 62.5 µM throughout. The minimal inhibitory concentration (MIC) against Clavispora lusitaniae, against Pichia kudriavzevii [5], with Lichtheimia corymbifera, in the test on Candida albicans [6], with Candida parapsilosis and against Nakaseomyces glabratus was no less than 62.5 µM each time. This molecule showed an MIC in the test with Aspergillus fumigatus of no less than 62.5 µM.

In the case of `CC(=O)OCC1C=C(c2ccc(Cl)c(Cl)c2)C(=O)OC1` (configuration not stated), the MIC (in the test on Candida albicans [2]; in test [3]; in the test on Candida tropicalis; with Trichosporon beigelii; in the test with Pichia kudriavzevii [4]; in the test on Nannizzia gypsea) was no less than 62.5 µM throughout. Further, the MIC in the test on Clavispora lusitaniae, with Pichia kudriavzevii [5], in the test on Lichtheimia corymbifera, against Candida albicans [6], in the test on Candida parapsilosis and against Nakaseomyces glabratus was no less than 62.5 µM in each case. This molecule had an MIC in the test on Aspergillus fumigatus of no less than 62.5 µM. Besides, the negative-log IC50 (pIC50) was 5.14 with L1210 [7] and 5.61 in the test on HT-29.
